The values below come from ChEMBL document CHEMBL4321820, “Identification and Optimization of Mechanism-Based Fluoroallylamine Inhibitors of Lysyl Oxidase-like 2/3” (J Med Chem, 2019).

Data set [1] addresses T1, Amine oxidase [copper-containing] 3 (Homo sapiens, UniProt Q16853).
T1 sequence (Q16853 whole entry): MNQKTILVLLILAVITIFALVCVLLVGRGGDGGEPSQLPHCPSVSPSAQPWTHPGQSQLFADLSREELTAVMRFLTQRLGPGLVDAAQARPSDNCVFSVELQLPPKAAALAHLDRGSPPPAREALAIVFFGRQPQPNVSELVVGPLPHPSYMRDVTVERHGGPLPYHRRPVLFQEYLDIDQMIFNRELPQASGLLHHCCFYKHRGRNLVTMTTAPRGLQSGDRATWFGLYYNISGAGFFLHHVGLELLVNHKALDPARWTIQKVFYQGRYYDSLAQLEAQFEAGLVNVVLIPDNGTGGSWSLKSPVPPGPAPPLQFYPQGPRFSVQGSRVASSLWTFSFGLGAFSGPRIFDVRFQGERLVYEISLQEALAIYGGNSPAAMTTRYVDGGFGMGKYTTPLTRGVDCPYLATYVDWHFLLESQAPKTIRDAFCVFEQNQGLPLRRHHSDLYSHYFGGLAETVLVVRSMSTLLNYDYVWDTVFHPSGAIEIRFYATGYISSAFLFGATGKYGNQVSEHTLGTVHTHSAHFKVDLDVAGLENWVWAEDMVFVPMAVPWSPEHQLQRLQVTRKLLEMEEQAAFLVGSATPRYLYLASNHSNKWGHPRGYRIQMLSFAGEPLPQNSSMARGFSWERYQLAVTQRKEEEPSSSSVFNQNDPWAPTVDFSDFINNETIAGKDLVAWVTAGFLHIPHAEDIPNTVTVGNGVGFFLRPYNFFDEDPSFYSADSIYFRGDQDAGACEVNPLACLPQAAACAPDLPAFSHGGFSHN
Briefly: Substrate activity at recombinant human SSAO assessed as compound oxidation by measuring oxidative turnover at 30 uM measured for 40 mins by horseradish peroxidase-coupled amplex red reagent-based fluorometric assay relative to DMSO. In kind it is ADME. In outline:
(§1)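 Compound oxidation measured without substrate by peroxidase-coupled fluorometric read-out of resorufin formation over 40 min at 37 °C in HEPES buffer. Amplex Red 20 µM, HRP 4 U/ml, test compound at final 30 µM. Enzyme source was human recombinant SSAO or AOC4 from diluted dog serum. Benzylamine at 600 µM served as positive control. Signal is expressed relative to DMSO-only background, so a value near 1 means no turnover.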

Data set [2] deals with T2, Lysyl oxidase homolog 2 (Homo sapiens, UniProt Q9Y4K0).
T2 sequence (Q9Y4K0 whole entry): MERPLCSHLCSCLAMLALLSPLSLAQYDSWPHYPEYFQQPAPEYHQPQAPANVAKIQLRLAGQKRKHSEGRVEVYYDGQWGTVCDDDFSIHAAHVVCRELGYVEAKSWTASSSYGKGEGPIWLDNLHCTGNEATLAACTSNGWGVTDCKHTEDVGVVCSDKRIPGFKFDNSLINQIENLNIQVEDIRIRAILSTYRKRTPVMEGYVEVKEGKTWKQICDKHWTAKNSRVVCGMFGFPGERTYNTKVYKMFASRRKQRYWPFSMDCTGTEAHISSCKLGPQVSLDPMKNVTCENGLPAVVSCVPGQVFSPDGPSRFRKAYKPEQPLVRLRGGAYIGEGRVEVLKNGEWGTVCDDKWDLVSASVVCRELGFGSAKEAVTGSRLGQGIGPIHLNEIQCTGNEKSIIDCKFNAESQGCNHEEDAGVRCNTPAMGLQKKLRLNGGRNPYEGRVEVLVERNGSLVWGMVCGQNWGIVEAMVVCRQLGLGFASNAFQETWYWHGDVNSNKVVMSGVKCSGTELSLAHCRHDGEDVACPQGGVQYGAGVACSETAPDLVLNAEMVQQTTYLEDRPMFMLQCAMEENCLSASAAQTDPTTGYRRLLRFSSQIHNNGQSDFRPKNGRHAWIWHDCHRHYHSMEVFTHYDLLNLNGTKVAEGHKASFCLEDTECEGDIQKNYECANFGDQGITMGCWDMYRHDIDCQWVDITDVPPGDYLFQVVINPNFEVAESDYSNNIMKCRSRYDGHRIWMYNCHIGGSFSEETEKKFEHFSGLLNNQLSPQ
Briefly: Inhibition of recombinant human C-terminal His-tagged […] (1-774 residues) expressed in mouse myeloma cells using putrescine as substrate preincubated with enzyme for 30 mins followed by substrate addition and measured every 2.5 mins for 30 mins by Amplex-Red oxidation assay. The conditions noted are these: read-out: pIC50 (converted). The method in brief:
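LOXL2 enzyme preincubated with compound for 30 min at 37 °C, then Amplex Red (120 µM) / HRP (1.5 U/mL) mix containing 5 mM putrescine added. Buffer: 1.2 M urea, 50 mM sodium borate, pH 8.2. H2O2 fluorescence (ex 565/em 590) read every 2.5 min for 30 min at 37 °C; BAPN 100 µM as positive control; n≥2.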

The nature of data set [3]: Selectivity index, ratio of IC50 for recombinant human C-terminal His-tagged […] (1-774 residues) expressed in mouse myeloma cells to IC50 for LOX in bovine aorta.
Data set [4] in a line: Substrate activity at AOC4 in dog serum assessed as compound oxidation by measuring oxidative turnover at 30 uM measured for 40 mins by horseradish peroxidase-coupled amplex red reagent-based fluorometric assay relative to DMSO. Format: ADME, cell-free, Canis lupus familiaris. In outline:
as §1

The target of the next data set is T3, Protein-lysine 6-oxidase (Bos taurus, UniProt P33072).
T3 sequence (P33072 whole entry): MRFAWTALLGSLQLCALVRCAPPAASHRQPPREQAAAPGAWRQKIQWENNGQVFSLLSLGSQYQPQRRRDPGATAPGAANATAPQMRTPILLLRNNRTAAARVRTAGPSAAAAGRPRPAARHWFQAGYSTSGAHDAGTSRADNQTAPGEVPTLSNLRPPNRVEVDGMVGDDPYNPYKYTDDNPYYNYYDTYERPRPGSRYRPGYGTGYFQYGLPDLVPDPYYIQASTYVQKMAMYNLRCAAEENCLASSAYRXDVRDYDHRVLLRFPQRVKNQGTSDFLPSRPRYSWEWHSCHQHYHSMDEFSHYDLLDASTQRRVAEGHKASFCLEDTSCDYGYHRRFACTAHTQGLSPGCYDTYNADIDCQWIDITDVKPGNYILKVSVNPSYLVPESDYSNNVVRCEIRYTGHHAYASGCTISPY
Briefly: Inhibition of LOX in bovine aorta using putrescine as substrate preincubated with enzyme for 30 mins followed by substrate addition and measured every 2.5 mins for 30 mins by Amplex-Red oxidation assay. In kind it is tissue-based. The settings on record: read-out: pIC50 (converted). The method in brief: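 LOX extracted from calf aorta after PBS washing with 4 M urea/50 mM borate pH 8.2, concentrated on 10 kDa filters into 1.2 M urea/borate with protease inhibitors. Preincubated 30 min at 37 °C with compound, then Amplex Red/HRP with 10 mM putrescine; fluorescence read every 2.5 min for 30 min.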

Data set [5] addresses T4, Lysyl oxidase homolog 2 (Homo sapiens) (UniProt Q9Y4K0).
T4 sequence (whole entry): T2 sequence (Q9Y4K0 whole entry)
Put plainly: Inhibition of recombinant human LOXL2 assessed as inhibition of collagen cross linking compound replenishment for 5 days and measured on day 7 by UPLC-ESI-MS/MS analysis.

The target in data set [6] is T4, Lysyl oxidase homolog 2 (Homo sapiens). Briefly: Substrate competitive inhibition of recombinant human C-terminal His-tagged […] (1-774 residues) expressed in mouse myeloma cells using different concentrations of putrescine as substrate preincubated with enzyme for 30 mins followed by substrate addition and measured every 2.5 mins for 30 mins by substrate competition based Amplex-Red oxidation assay. The method in brief:
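Recombinant LOXL2 incubated with inhibitor plus a range of putrescine concentrations before the reaction mix was added (120 µM Amplex Red, 1.5 U/mL HRP). Buffer was 1.2 M urea, 50 mM sodium borate, pH 8.2. Fluorescence (ex 565/em 590 nm) read every 2.5 min for 30 min at 37 °C.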

The target is the same in data set [7]. Briefly: Time-dependent inhibition of recombinant human C-terminal His-tagged […] (1-774 residues) expressed in mouse myeloma cells assessed as inactivation constant using putrescine as substrate by kitz-wilson plot analysis. The method in brief: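 Recombinant human LOXL2 preincubated with inhibitor for varying times at 37 °C, then 5 mM putrescine added with 120 µM Amplex Red and 1.5 U/mL HRP. Buffer was 1.2 M urea, 50 mM sodium borate, pH 8.2. Fluorescence read every 2.5 min for 30 min. Apparent Ki and kinact derived by Kitz–Wilson analysis.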

The species named for the next data set is Homo sapiens. Briefly: Displacement of [3H]PK11195 from human recombinant peripheral benzodiazepine receptor at 10 uM incubated for 15 mins by scintillation counting method. The method in brief:
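Single-concentration screen at 10 µM in a panel of 119 enzyme and receptor targets under standard conditions; >50% inhibition of radioligand binding counted as a hit.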
(Displacement assays read how much labelled ligand stays bound in the presence of the test substance.)

Data set [8] concerns the target T4, Lysyl oxidase homolog 2 (Homo sapiens). Put plainly: Irreversible inhibition of recombinant human C-terminal His-tagged […] (1-774 residues) expressed in mouse myeloma cells assessed as maximal inhibition at 30XIC50 incubated for 60 mins followed by 100-fold dilution prior to addition of putrescine as substrate and measured after 30 mins by jump dilution assay based Amplex-Red oxidation assay relative to control. The method in brief: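 LOXL2 soaked 60 min at 37 °C with inhibitor at 30× IC50. Diluted 50-fold in assay buffer (1.2 M urea, 50 mM borate, pH 8.2), then 1:2 with reaction mix of Amplex Red 120 µM, HRP 1.5 U/mL and putrescine. Read out 30 min after substrate addition (ex 565/em 590, 37 °C). Percent activity followed over time after dilution.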

Data set [9] has the same target. Put plainly: Inhibition of recombinant human C-terminal His-tagged […] (1-774 residues) expressed in mouse myeloma cells at 10XIC50 preincubated with bound enzyme for 30 mins followed by drug wash-out and later incubated with putrescine substrate and measured after 30 mins by Amplex-Red oxidation assay. Format: cell-based.
The target is the same in data set [10]. Put plainly: Inhibition of recombinant human C-terminal His-tagged […] (1-774 residues) expressed in mouse myeloma cells assessed as recovery of enzyme activity at 10XIC50 preincubated with bound enzyme for 30 mins followed by drug wash-out and later incubated with putrescine substrate and measured after 30 mins by Amplex-Red oxidation assay. In kind it is cell-based. On the set-up: scale not given: the % may be the effect or the level left.

Data set [11] addresses T2, Lysyl oxidase homolog 2. Put plainly: Substrate activity at recombinant human C-terminal His-tagged […] (1-774 residues) expressed in mouse myeloma cells assessed as oxidative turnover at 30 uM measured after 30 mins by horseradish peroxidase-coupled amplex red reagent-based fluorescence assay relative to DMSO. Format: ADME, cell-based. The conditions noted are these: 0.5 h. In outline:
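LOXL2 incubated with compound, no substrate present. Hydrogen peroxide generation read by Amplex Red/HRP fluorescence (ex 565, em 590 nm). Oxidative turnover at 30 min expressed relative to DMSO.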

In data set [12] the target is T5, Amine oxidase [flavin-containing] B (Homo sapiens, UniProt P27338).
T5 sequence (P27338 whole entry): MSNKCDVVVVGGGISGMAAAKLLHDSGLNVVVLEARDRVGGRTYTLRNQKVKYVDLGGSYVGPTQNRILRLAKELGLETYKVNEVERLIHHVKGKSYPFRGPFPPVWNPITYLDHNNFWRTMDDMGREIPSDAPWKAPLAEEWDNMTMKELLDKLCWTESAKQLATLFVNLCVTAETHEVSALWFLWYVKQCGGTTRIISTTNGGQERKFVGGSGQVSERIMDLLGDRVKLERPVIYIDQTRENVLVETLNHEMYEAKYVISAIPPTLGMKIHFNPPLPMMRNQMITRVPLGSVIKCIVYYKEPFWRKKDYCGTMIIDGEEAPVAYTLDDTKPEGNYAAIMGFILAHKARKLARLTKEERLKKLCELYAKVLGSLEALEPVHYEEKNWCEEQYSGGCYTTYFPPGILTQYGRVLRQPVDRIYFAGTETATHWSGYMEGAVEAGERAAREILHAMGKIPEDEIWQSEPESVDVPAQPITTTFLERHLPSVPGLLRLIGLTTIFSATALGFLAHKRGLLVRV
Put plainly: Inhibition of recombinant human MAOB expressed in baculovirus infected in BTI cells using benzylamine as substrate preincubated with enzyme for 30 mins followed by substrate addition and measured every 2.5 mins for 30 mins by Amplex-Red oxidation assay. The settings on record: read-out: pIC50 (converted).

Data set [13] deals with T1, Amine oxidase [copper-containing] 3. Briefly: Inhibition of recombinant human SSAO using benzylamine as substrate preincubated with enzyme for 30 mins followed by substrate addition and measured every 2.5 mins for 30 mins by Amplex-Red oxidation assay. The settings on record: read-out: pIC50 (converted).

Calls of active or inactive are those of the source. The rule behind the calls is not given here.

Regarding `Cc1c(-c2cccc(S(=O)(=O)N(C)C)c2)c2ncccc2n1C/C(F)=C/CN.Cl`, the “fold change (FC)” value in data set [1] is 1.6; in [4], 6.4. Further, the IC50 is 20 nM at Lysyl oxidase homolog 2 [2] and 1260 nM at Protein-lysine 6-oxidase. Besides, the IC50 ratio in data set [3] was 70.

`Cc1c(-c2cccc(S(=O)(=O)N(C)C)c2)c2cc(C(=O)O)ccc2n1C/C(F)=C/CN`: the inhibition result in [5] is “Dose-dependent effect”; in the data set listed under Homo sapiens it was above 50%. The inhibition result in data set [6] and in [9] was “Active” throughout. For the same molecule, the Kinact in [7] was determined as 0.89 min⁻¹. Besides, the IC50 ratio in data set [3] is above 300. Moreover, in data set [8], the Imax was above 80%.

Take `Cc1c(-c2cccc(S(=O)(=O)N(C)C)c2)c2cc(C(=O)O)ccc2n1C/C=C/CN.Cl`: the Activity in [10] amounted to 75%. Moreover, the entries for the “fold change (FC)” value (in data set [1]; at Lysyl oxidase homolog 2 [11]; in data set [4]) were 1, 6 and 1.3, respectively. Also, the IC50 on Lysyl oxidase homolog 2 [2] is 794 nM; at Protein-lysine 6-oxidase it was 3160 nM.

On to `CN(C)S(=O)(=O)c1ccc(OCc2cn(C/C(F)=C/CN)nn2)cc1.Cl`, for which the IC50 was 126 nM in [12], 50.1 nM at Lysyl oxidase homolog 2 [2], 794 nM on Protein-lysine 6-oxidase and above 31600 nM in data set [13]. Also, the “fold change (FC)” value in data set [1] was above 4.

One may read the inhibition as the drop in the measured response relative to a control, in per cent.
